Consider 1 compound from ChEMBL document CHEMBL4017487, “Design and Synthesis of γ- and δ-Lactam M1 Positive Allosteric Modulators (PAMs): Convulsion and Cholinergic Toxicity of an M1-Selective PAM with Weak Agonist Activity” (J Med Chem, 2017).

A short description of series [1]: Ratio of unbound Cmax in dog brain assessed as convulsions at 15 mg/kg, po administered as single dose to unbound brain concentration for agonist activity at muscarinic acetylcholine receptor M1 in C57BL/6 mouse assessed as required to show 2 fold increase in IP1 accumulation in striatum at 1 to 10 mg/kg, sc. Format: organism-based.
A short description of series [2]: Clearance in dog at 0.1 mg/kg, iv administered as single bolus dose. It counts as ADME, organism-based, Canis lupus familiaris. The settings on record: in vivo.
A short description of series [3]: Half life in dog at 0.5 mg/kg, po administered as single dose. It counts as ADME, organism-based, Canis lupus familiaris. The conditions noted are these: in vivo. An outline of the steps:
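Dog, single oral dose of 0.5 mg/kg as a suspension in 0.5% methylcellulose. Half-life taken after the oral dose.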

Series [4] concerns Rattus norvegicus. In words: Unbound Cmax in rat plasma at 1 mg/kg, po administered as single dose. Format: ADME, organism-based. The conditions noted are these: in vivo. Put shortly: (§1)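 Rats (3/sex/dose) dosed orally once, 1 or 5 mg/kg as a 0.5% methylcellulose suspension.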
Series [5] deals with T1, Muscarinic acetylcholine receptor M1 (Homo sapiens, UniProt P11229).
T1 sequence (P11229 whole entry): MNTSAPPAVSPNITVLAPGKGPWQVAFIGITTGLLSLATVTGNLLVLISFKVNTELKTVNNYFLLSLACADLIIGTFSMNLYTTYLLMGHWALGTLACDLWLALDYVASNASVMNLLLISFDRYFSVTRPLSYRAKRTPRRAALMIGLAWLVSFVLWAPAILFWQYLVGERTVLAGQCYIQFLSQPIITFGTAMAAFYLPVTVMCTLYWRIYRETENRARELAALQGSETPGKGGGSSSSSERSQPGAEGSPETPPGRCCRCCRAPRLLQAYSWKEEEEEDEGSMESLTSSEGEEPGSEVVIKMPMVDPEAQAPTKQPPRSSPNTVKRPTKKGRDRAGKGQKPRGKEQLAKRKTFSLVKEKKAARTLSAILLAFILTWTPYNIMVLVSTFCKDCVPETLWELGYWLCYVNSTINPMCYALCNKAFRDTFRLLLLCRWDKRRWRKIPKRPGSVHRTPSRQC
The series is described as follows: Activity at human muscarinic acetylcholine receptor M1 expressed in CHO cells assessed as increase in acetylcholine-induced calcium mobilization incubated for 10 mins by Fluo-8-AM dye based FLIPR assay. Format: ADME, cell-based. Put shortly:
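Calcium-mobilization potentiation assay read on a FLIPR plate reader in the presence of an EC20 concentration of ACh. EC50 is the geometric mean of at least three experiments.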
(In general: Calcium flux is commonly read through the fluorescence of an indicator in the cells.)

The test system of series [6] is Rattus norvegicus. In words: Unbound AUC (0 to 24 hrs) in rat plasma at 1 mg/kg, po administered as single dose. It counts as ADME, organism-based. The settings on record: in vivo. Put shortly: as §1
In series [7] the test system is Plasma. The series is described as follows: Unbound plasma concentration in amphetamine-induced hyperlocomotion C57BL/6 mouse at 1 mg/kg, sc measured after 1 hr by LC-MS/MS analysis. It counts as ADME, organism-based. The conditions noted are these: in vivo. Put shortly: (§2)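 Satellite group of C57BL/6 mice from the amphetamine-stimulated locomotor study, N = 2/dose at 0.32, 1 and 3.2 mg/kg. Dosed sc as a solution in 10/90 Cremophor/water. Unbound plasma and brain concentrations measured at T = 1 h.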

For the next series, the species on record is Cavia porcellus. The series is described as follows: (§3) Agonist activity at muscarinic acetylcholine receptor M1 in Hartley guinea pig ileum longitudinal muscle myenteric plexus assessed as tissue contraction after 10 mins.
Series [8] in a line: as §3. The settings on record: Cavia porcellus.
In series [9] the target is Muscarinic acetylcholine receptor M3 (Homo sapiens, UniProt P20309). In words: Positive allosteric modulation of human muscarinic acetylcholine receptor M3 expressed in CHO cells assessed as increase in acetylcholine-induced calcium mobilization up to 10 uM preincubated for 10 mins followed by acetylcholine addition by Fluo-8-AM dye based FLIPR assay. Format: cell-based. An outline of the steps: (§4)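 Recombinant functional human M2–M5 assays, each run in agonist and PAM modes at concentrations up to 10 μM.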
Sequence of Muscarinic acetylcholine receptor M3 (P20309 whole entry): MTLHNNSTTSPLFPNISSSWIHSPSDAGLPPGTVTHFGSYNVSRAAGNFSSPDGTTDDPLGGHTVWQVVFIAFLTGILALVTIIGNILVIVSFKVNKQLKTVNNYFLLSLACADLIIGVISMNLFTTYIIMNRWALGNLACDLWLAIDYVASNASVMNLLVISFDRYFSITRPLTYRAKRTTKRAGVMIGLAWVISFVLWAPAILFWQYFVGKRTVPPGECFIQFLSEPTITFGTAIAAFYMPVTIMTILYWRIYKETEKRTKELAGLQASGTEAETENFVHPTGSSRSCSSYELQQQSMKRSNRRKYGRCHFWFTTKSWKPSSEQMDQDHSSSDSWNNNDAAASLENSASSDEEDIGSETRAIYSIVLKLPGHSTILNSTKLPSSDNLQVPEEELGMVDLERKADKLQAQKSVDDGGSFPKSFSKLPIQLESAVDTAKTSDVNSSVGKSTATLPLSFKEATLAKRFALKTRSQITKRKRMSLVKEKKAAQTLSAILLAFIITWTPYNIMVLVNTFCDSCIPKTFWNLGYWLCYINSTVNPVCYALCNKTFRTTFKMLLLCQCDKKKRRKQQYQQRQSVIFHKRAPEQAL

For series [10], the system named is Canis familiaris. In words: Cholinergic toxicity in dog assessed as emesis at 5 mg/kg, po administered as single dose using shydroxypropyl cellulose/docusate sodium formulation after 0.5 to 1.3 hrs. It counts as organism-based, Canis lupus familiaris. The conditions noted are these: in vivo. Put shortly:
(§5)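 Single-dose oral dose-escalation study, 1 dog/sex/dose. The 5 mg/kg dose was given as a nanosuspension in hydroxypropyl cellulose SL with 0.05% docusate sodium in purified water. Cholinergic clinical signs were recorded at approximate hours postdose, alongside unbound plasma Cmax.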

In series [11] the target is T1, Muscarinic acetylcholine receptor M1. In words: Agonist activity at human muscarinic acetylcholine receptor M1 expressed in CHO cells assessed as increase in calcium mobilization incubated for 10 mins by Fluo-8-AM dye based FLIPR assay. Format: cell-based. Put shortly: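 M1 FLIPR calcium mobilization run in agonist mode (compound added without the EC20 ACh used in PAM mode). Top concentration 10 μM. EC50 values are geometric means of at least three experiments.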

The subject of series [12] is Plasma. In words: Unbound plasma concentration in scopolamine-induced memory impairment Wistar rat model at 1 mg/kg, sc measured after 1.25 hrs by LC-MS/MS analysis. It counts as ADME, organism-based. The conditions noted are these: in vivo. Put shortly:
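Rats from a satellite group of the scopolamine (0.32 mg/kg) Morris water maze study, N = 2/dose. Dosed sc as a solution in 20% hydroxypropyl β-cyclodextrin. Compound concentrations measured in plasma only at T = 1.25 h.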

The next series has as its system Brain. In words: Unbound brain concentration in amphetamine-induced hyperlocomotion C57BL/6 mouse at 0.3 mg/kg, sc measured after 1 hr by LC-MS/MS analysis. The settings on record: in vivo. Format: ADME, organism-based. Put shortly: as §2
Series [13] concerns Rattus norvegicus. In words: Toxicity in rat assessed as unbound Cmax in brain required to show convulsions at 45 mg/kg, po administered as single dose. It counts as organism-based. The conditions noted are these: in vivo.
Series [14] concerns Rattus norvegicus. In words: Unbound AUC (0 to 24 hrs) in rat plasma at 5 mg/kg, po administered as single dose. Format: ADME, organism-based. The conditions noted are these: in vivo. An outline of the steps:
as §1

In series [15] the target is Dual 3',5'-cyclic-AMP and -GMP phosphodiesterase 11A (Homo sapiens, UniProt Q9HCR9). In words: Inhibition of PDE11A4 (unknown origin).
Sequence of Dual 3',5'-cyclic-AMP and -GMP phosphodiesterase 11A (Q9HCR9 whole entry): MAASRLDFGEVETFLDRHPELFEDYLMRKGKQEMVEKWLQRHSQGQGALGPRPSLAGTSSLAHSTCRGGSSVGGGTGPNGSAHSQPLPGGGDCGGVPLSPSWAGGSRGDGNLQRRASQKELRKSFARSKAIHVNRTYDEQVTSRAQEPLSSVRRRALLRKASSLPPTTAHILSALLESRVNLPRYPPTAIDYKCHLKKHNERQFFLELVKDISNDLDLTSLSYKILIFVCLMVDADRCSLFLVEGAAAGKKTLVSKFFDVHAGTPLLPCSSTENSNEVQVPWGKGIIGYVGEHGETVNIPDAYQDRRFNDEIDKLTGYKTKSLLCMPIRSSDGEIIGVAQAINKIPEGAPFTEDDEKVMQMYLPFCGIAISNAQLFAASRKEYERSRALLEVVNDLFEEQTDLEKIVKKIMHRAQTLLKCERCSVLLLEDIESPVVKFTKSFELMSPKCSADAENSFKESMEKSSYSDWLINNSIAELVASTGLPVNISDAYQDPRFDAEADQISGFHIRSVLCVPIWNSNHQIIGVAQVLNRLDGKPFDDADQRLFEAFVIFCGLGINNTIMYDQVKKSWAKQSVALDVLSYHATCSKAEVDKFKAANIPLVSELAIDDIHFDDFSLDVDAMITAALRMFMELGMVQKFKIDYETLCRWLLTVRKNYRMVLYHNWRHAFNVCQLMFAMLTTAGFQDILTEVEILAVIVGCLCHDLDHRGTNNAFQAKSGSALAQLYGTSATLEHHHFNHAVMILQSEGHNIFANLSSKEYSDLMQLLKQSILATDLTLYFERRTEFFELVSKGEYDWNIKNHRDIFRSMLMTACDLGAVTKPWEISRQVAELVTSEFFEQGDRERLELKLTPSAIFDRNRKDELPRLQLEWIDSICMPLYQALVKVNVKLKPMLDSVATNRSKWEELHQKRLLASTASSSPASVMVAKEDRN
The nature of series [16]: Ratio of unbound AUC in rat brain to plasma at 2 mg/kg, po or 0.5 mg/kg, iv administered as single bolus dose. It counts as ADME, organism-based.
In series [17] the target is T2, Muscarinic acetylcholine receptor M4 (Homo sapiens, UniProt P08173).
T2 sequence (P08173 whole entry): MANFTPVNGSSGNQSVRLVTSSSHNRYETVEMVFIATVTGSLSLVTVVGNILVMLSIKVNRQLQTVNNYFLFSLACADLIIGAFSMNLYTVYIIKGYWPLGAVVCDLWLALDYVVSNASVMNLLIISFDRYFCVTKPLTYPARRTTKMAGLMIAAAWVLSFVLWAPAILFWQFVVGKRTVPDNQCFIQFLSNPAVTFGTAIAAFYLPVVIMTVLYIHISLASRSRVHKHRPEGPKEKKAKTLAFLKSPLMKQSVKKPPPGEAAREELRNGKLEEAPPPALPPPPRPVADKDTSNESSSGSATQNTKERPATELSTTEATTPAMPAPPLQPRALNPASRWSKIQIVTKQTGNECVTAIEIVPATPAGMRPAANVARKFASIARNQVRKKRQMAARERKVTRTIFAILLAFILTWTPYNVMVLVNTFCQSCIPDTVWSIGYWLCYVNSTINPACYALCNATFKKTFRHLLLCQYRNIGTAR
The series is described as follows: Agonist activity at human muscarinic acetylcholine receptor M4 expressed in CHO cells assessed as increase in cAMP accumulation after 2 hrs by cAMP-Glo assay. Format: cell-based. An outline of the steps:
as §4

Series [18] relates to Rattus norvegicus. The series is described as follows: Unbound Cmax in rat plasma at 5 mg/kg, po administered as single dose. It counts as ADME, organism-based. The settings on record: in vivo. Put shortly: as §1
Series [19] has as its system Canis familiaris. The series is described as follows: Cholinergic toxicity in dog assessed as watery stool at 5 mg/kg, po administered as single dose using shydroxypropyl cellulose/docusate sodium formulation after 0.5 to 1.3 hrs. Format: organism-based, Canis lupus familiaris. The conditions noted are these: in vivo. Put shortly: as §5

By clearance is commonly meant the volume of plasma or blood freed of the substance per unit of time. A low value points to a low capacity for elimination. One may read the half-life as how long it takes for the measured level to halve. A low value points to rapid decline. As usually defined, the EC50 is the midpoint of the concentration-response curve. A word on the IC50: it is the concentration needed to halve the response being measured. Higher therefore signals a need for much substance.

For `Cc1cc2c(cc1Cc1ccc(-c3cocn3)cc1)C(=O)N([C@H]1CCOC[C@@H]1O)C2`, in series [1], the selectivity ratio amounted to 15. Further, in series [2], the clearance was found to be 1.7 mL/min/kg. Further, the half-life in [3] was 7.3 h. For the same compound, the fCmax in the series with Rattus norvegicus [4] is reported as 73 nM; in the series on Rattus norvegicus [13], 440 nM; in the series with Rattus norvegicus [18], 313 nM. Also, in series [5], the KA came to 1.3 µM. Moreover, the figures for the fAUC in the series with Rattus norvegicus [6] and with Rattus norvegicus [14] were 1.048 µM·h and 4.927 µM·h, respectively. Also, the entries for the “Cp(f)” value with Plasma [7] and with Plasma [12] were 46 nM and 66 nM, respectively. Moreover, the Activity result was “Dose-dependent effect” in the series listed under Cavia porcellus, “Not Active” in series [9], “Toxic” in the series on Canis familiaris [10] and “Toxic” with Canis familiaris [19]. Moreover, the concentration for a half-maximal effect (EC50) in [8] is 0.092 µM; in [11], at least 5 µM; in series [17], above 10 µM. Also, the “Drug uptake(free)” value with Brain was found to be 3.8 nM. Also, the IC50 in series [15] is 5.06 µM. Besides, the Kp uu in [16] turned out to be 0.2.
